Calls of active or inactive are those of the source. No cut-off for these calls is given here.
Experiments:
Homo sapiens = species on record: Homo sapiens; experiment: Selectivity ratio, ratio of inhibition of HDAC in human HeLa nuclear extract assessed as residual activity to inhibition of human recombinant HDAC6 assessed as residual activity
Summary of the method: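 Compounds at 20 μM tested by fluorometric assay on HeLa nuclear extract (class I/II HDACs) and on human recombinant HDAC6. Residual activity is expressed relative to untreated control. Selectivity is the ratio of PanHDAC to HDAC6 residual activity: ≥7 high, 2.5–6.9 moderate, <2.5 low.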

[1] = Hepatotoxicity in Swiss albino mouse assessed as albumin level at 50 mg/kg, po administered for 7 days (reference value: 4.12 +/- 0.17 g/dl); format: toxicity, organism-based; details: in vivo, 168 h, time 7 day
Summary of the method: (§1)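 Single acute oral dose (5, 50, 300 or 1000 mg/kg) given to Swiss albino mice, n = 6, with 7-day observation. At the end, haematological and serum biochemical parameters were measured. Compared with untreated controls; mean ± SE, ANOVA, p < 0.05.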

[2] = Antiinflammatory activity in mouse peritoneal macrophage assessed as reduction in LPS-induced TNFalpha production at 1 ug/ml; format: functional; details: dose 1 µg/ml
[3] = Antiinflammatory activity in mouse peritoneal macrophage assessed as reduction in LPS-induced IL6 production at 1 ug/ml; format: functional; details: dose 1 µg/ml
MCF7 = experiment: Cytotoxicity against human MCF7 cells incubated for 72 hrs by Sulphorhodamine assay; format: functional, cell-based; details: MCF7, 72 h
[4] = Toxicity in Swiss albino mouse assessed as triglyceride level at 5 mg/kg, po administered for 7 days (reference value: 136.88 +/- 3.12 mg/dl); format: organism-based; details: in vivo, 168 h, time 7 day
[5] = Toxicity in Swiss albino mouse assessed as change in relative lungs weight at 5 to 1000 mg/kg, po administered for 7 days; format: organism-based; details: in vivo, 168 h, dose 5-1000 mg/kg, time 7 day
[6] = Hepatotoxicity in Swiss albino mouse assessed as SGOT level at 50 mg/kg, po administered for 7 days (reference value: 31.51 +/- 6.31 U/L); format: toxicity, organism-based; details: in vivo, 168 h, time 7 day; summary of the method: as §1
[7] = Toxicity in Swiss albino mouse assessed as mortality at 5 to 1000 mg/kg, po administered for 7 days; format: organism-based; details: in vivo, 168 h, dose 5-1000 mg/kg, time 7 day
[8] = Hepatotoxicity in Swiss albino mouse assessed as SGOT level at 5 mg/kg, po administered for 7 days (reference value: 31.51 +/- 6.31 U/L); format: toxicity, organism-based; details: in vivo, 168 h, time 7 day; summary of the method: as §1
[9] = Hepatotoxicity in Swiss albino mouse assessed as SGPT level at 5 mg/kg, po administered for 7 days (reference value: 17.01 +/- 2.33 U/L); format: toxicity, organism-based; details: in vivo, 168 h, time 7 day; summary of the method: as §1
[10] = Toxicity in Swiss albino mouse assessed as RBC level at 1000 mg/kg, po administered for 7 days (reference value: 7.13 +/- 0.40 million/mm3); format: organism-based, Erythrocyte; details: in vivo, 168 h, time 7 day; summary of the method: as §1
[11] = Hepatotoxicity in Swiss albino mouse assessed as albumin level at 1000 mg/kg, po administered for 7 days (reference value: 4.12 +/- 0.17 g/dl); format: toxicity, organism-based; details: in vivo, 168 h, time 7 day; summary of the method: as §1
[12] = Toxicity in Swiss albino mouse assessed as triglyceride level at 50 mg/kg, po administered for 7 days (reference value: 136.88 +/- 3.12 mg/dl); format: organism-based; details: in vivo, 168 h, time 7 day
[13] = Toxicity in Swiss albino mouse assessed as change in relative spleen weight at 5 to 1000 mg/kg, po administered for 7 days; format: organism-based; details: in vivo, 168 h, dose 5-1000 mg/kg, time 7 day
[14] = Hepatotoxicity in Swiss albino mouse assessed as serum protein level at 5 mg/kg, po administered for 7 days (reference value: 5.73 +/- 0.21 mg/ml); format: toxicity, organism-based; details: in vivo, 168 h, time 7 day; summary of the method: as §1
[15] = Renal toxicity in Swiss albino mouse assessed as creatinine level at 1000 mg/kg, po administered for 7 days (reference value: 0.76 +/- 0.06 mg/dl); format: organism-based; details: in vivo, 168 h, time 7 day; summary of the method: as §1
Tubulin (Homo sapiens) = Tubulin (Homo sapiens) (UniProt P68371+Q9H4B7+P0DPH7+P68366+Q13509+Q71U36+P04350+Q3ZCM7+P07437+P68363+Q9BQE3+Q6PEY2+Q13885+Q9BVA1+Q9BUF5); experiment: Induction of microtubule stabilization in human HeLa cells assessed as effect on cellular cytoskeletal network of tubulin at 5 to 10 uM incubated for 4 hrs by Alexa Fluor 488 staining based confocal microscopic analysis; format: cell-based; details: dose 5-10 µM
Summary of the method: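 HeLa cells treated for 4 h at 5 and 10 μM. Microtubules immunostained with Alexa Fluor 488-conjugated anti-β-tubulin and imaged by confocal microscopy with a 60× Plan Apochromat objective. References: paclitaxel 5 nM, podophyllotoxin 5 μM.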

[16] = Toxicity in Swiss albino mouse assessed as change in relative liver weight at 5 to 1000 mg/kg, po administered for 7 days; format: organism-based; details: in vivo, 168 h, dose 5-1000 mg/kg, time 7 day
[17] = Toxicity in Swiss albino mouse assessed as change in relative brain weight at 5 to 1000 mg/kg, po administered for 7 days; format: organism-based; details: in vivo, 168 h, dose 5-1000 mg/kg, time 7 day
[18] = Toxicity in Swiss albino mouse assessed as change in body weight at 5 mg/kg, po administered for 7 days (reference value: 29.35 +/- 0.57 g); format: organism-based; details: in vivo, 168 h, time 7 day
[19] = Hepatotoxicity in Swiss albino mouse assessed as SGPT level at 300 mg/kg, po administered for 7 days (reference value: 17.01 +/- 2.33 U/L); format: toxicity, organism-based; details: in vivo, 168 h, time 7 day; summary of the method: as §1
[20] = Toxicity in Swiss albino mouse assessed as change in absolute kidney weight at 5 to 1000 mg/kg, po administered for 7 days; format: organism-based; details: in vivo, 168 h, dose 5-1000 mg/kg, time 7 day
[21] = Toxicity in Swiss albino mouse assessed as change in relative kidney weight at 5 to 1000 mg/kg, po administered for 7 days; format: organism-based; details: in vivo, 168 h, dose 5-1000 mg/kg, time 7 day
[22] = Toxicity in Swiss albino mouse assessed as change in body weight at 1000 mg/kg, po administered for 7 days (reference value: 29.35 +/- 0.57 g); format: organism-based; details: in vivo, 168 h, time 7 day
[23] = Antiinflammatory activity in mouse peritoneal macrophage assessed as inhibition of LPS-induced TNFalpha production at 1 ug/ml relative to control; format: functional; design: scale not given: the % may be the effect or the level left; details: dose 1 µg/ml
[24] = Hepatotoxicity in Swiss albino mouse assessed as alkaline phosphatase level at 300 mg/kg, po administered for 7 days (reference value: 260.10 +/- 26.76 U/L); format: toxicity, organism-based; details: in vivo, 168 h, time 7 day; summary of the method: as §1
[25] = Hepatotoxicity in Swiss albino mouse assessed as albumin level at 300 mg/kg, po administered for 7 days (reference value: 4.12 +/- 0.17 g/dl); format: toxicity, organism-based; details: in vivo, 168 h, time 7 day; summary of the method: as §1
[26] = Toxicity in Swiss albino mouse assessed as cholesterol level at 50 mg/kg, po administered for 7 days (reference value: 140.17 +/- 3.76 mg/dl); format: organism-based; details: in vivo, 168 h, time 7 day
[27] = Toxicity in Swiss albino mouse assessed as triglyceride level at 300 mg/kg, po administered for 7 days (reference value: 136.88 +/- 3.12 mg/dl); format: organism-based; details: in vivo, 168 h, time 7 day
[28] = Antiinflammatory activity in mouse peritoneal macrophage assessed as inhibition of LPS-induced IL6 production at 10 ug/ml relative to control; format: functional; design: scale not given: the % may be the effect or the level left; details: dose 10 µg/ml
[29] = Hepatotoxicity in Swiss albino mouse assessed as SGOT level at 300 mg/kg, po administered for 7 days (reference value: 31.51 +/- 6.31 U/L); format: toxicity, organism-based; details: in vivo, 168 h, time 7 day; summary of the method: as §1
[30] = Toxicity in Swiss albino mouse assessed as RBC level at 300 mg/kg, po administered for 7 days (reference value: 7.13 +/- 0.40 million/mm3); format: organism-based, Erythrocyte; details: in vivo, 168 h, time 7 day; summary of the method: as §1

**Q.** For `COc1cc(C2/C(=C/c3ccc(/C=C/C(=O)NO)cc3)C(=O)c3cc(OC)c(OC)c(OC)c32)cc(OC)c1OC` (stereo not drawn), which Ratio (Homo sapiens) is on record?
**A.** < 0.5

**Q.** What about the Activity [1] of the same compound?
**A.** 4.36 g/dL

**Q.** And the Activity [2]?
**A.** 1019.21 pg/mL

**Q.** What about the Activity [3] of the same compound?
**A.** 2617.2 pg/mL

**Q.** What about the IC50 (MCF7) of the same compound?
**A.** > 100 µM

**Q.** What about the Activity [4] of the same compound?
**A.** 146.79 mg/dL

**Q.** What about the Activity [5] of the same compound?
**A.** Non-Toxic

**Q.** And the Activity [6]?
**A.** 33.67 U/L

**Q.** What about the Activity [7] of the same compound?
**A.** Non-Toxic

**Q.** And the Activity [8]?
**A.** 28.87 U/L

**Q.** And the Activity [9]?
**A.** 16.79 U/L

**Q.** What about the Activity [10] of the same compound?
**A.** 8.53 million/mm3

**Q.** What about the Activity [11] of the same compound?
**A.** 4.53 g/dL

**Q.** And the Activity [12]?
**A.** 129.78 mg/dL

**Q.** And the Activity [13]?
**A.** Non-Toxic

**Q.** What about the Activity [14] of the same compound?
**A.** 5.44 mg/mL

**Q.** And the Activity [15]?
**A.** 0.74 mg/dL

**Q.** What about the Activity (Tubulin (Homo sapiens)) of the same compound?
**A.** Active

**Q.** And the Activity [16]?
**A.** Non-Toxic

**Q.** And the Activity [17]?
**A.** Non-Toxic

**Q.** What about the Activity [18] of the same compound?
**A.** 28.17 g

**Q.** And the Activity [19]?
**A.** 17.95 U/L

**Q.** What about the Activity [20] of the same compound?
**A.** Non-Toxic

**Q.** And the Activity [21]?
**A.** Non-Toxic

**Q.** And the Activity [22]?
**A.** 27.43 g

**Q.** What about the Activity [23] of the same compound?
**A.** 17.28%

**Q.** And the Activity [24]?
**A.** 238.88 U/L

**Q.** What about the Activity [25] of the same compound?
**A.** 4.46 g/dL

**Q.** What about the Activity [26] of the same compound?
**A.** 157.99 mg/dL

**Q.** What about the Activity [27] of the same compound?
**A.** 127.18 mg/dL

**Q.** What about the Activity [28] of the same compound?
**A.** 27.01%

**Q.** And the Activity [29]?
**A.** 29.93 U/L

**Q.** And the Activity [30]?
**A.** 8.48 million/mm3

— ChEMBL document CHEMBL5257120 (Bioorg Med Chem, 2023)
